Calls of active or inactive are those of the source. No cut-off for these calls is given here.
Columns and labels:
[1] = biological target: T1, 85/88 kDa calcium-independent phospholipase A2 (Homo sapiens) (UniProt O60733); experiment: Inhibition of group 6A iPLA2 at 0.02 mole fraction
T1 sequence (whole entry): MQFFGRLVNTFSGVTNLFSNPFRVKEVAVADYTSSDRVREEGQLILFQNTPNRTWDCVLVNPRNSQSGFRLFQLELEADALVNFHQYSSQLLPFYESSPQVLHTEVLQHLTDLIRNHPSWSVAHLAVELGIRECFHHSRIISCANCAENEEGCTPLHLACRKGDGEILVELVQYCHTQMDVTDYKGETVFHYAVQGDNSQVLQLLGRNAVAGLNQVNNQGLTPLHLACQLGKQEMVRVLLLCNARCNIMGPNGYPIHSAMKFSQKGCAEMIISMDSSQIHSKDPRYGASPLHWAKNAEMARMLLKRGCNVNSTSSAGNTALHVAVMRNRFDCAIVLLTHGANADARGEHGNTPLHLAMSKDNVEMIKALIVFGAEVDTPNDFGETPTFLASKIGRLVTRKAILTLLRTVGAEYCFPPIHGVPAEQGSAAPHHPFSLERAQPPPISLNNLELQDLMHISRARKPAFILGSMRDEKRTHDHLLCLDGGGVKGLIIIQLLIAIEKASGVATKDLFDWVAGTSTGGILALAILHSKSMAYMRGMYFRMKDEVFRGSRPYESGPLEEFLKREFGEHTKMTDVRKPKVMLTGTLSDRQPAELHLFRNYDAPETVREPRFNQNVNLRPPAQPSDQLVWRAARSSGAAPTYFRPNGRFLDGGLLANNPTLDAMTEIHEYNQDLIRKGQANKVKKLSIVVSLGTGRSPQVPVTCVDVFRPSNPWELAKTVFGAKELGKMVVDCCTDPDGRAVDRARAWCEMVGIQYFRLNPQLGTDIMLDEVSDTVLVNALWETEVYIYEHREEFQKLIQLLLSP

[2] = biological target: T2, Cytosolic phospholipase A2 (Homo sapiens) (UniProt P47712); experiment: Inhibition of group 4A cPLA2 at 0.01 mole fraction
T2 sequence (whole entry): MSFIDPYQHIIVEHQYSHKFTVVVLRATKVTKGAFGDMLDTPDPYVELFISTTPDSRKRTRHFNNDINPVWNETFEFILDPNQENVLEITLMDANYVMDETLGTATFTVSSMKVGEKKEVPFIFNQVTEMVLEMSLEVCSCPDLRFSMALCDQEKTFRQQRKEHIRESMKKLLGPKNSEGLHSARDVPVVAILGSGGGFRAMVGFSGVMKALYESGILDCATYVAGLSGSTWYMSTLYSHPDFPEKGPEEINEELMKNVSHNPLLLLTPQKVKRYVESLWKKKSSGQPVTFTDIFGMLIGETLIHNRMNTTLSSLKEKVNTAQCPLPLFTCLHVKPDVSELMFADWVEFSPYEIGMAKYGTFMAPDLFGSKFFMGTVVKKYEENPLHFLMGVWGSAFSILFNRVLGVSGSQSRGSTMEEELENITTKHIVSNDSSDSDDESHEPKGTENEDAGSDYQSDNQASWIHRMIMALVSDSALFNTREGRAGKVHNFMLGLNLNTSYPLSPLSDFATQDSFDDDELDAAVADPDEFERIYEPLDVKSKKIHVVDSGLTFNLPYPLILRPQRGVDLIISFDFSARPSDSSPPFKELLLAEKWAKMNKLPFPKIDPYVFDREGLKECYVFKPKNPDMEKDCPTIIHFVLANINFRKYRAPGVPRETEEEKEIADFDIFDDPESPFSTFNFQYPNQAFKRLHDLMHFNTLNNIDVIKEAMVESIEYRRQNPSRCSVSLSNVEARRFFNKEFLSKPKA

[3] = biological target: T1, 85/88 kDa calcium-independent phospholipase A2 (Homo sapiens); experiment: Inhibition of group 6A iPLA2 at 0.091 mole fraction
Outline: (§1)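 Recombinant human GVIA-2 iPLA2 (His-tagged) was expressed in Sf9 cells by baculovirus and purified on Ni-NTA. Enzyme (190 ng) acted on mixed micelles of 100 µM DPPC with [14C]-palmitoyl PC tracer and 400 µM Triton X-100, in HEPES pH 7.5 with EDTA, DTT and ATP and 1% DMSO. Runs were 30 min at 40 °C, read by modified Dole assay. XI(50) (mole fraction) came from a logarithmic or linear fit; highest dose 0.091 mole fraction.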

[4] = biological target: T2, Cytosolic phospholipase A2 (Homo sapiens); experiment: Inhibition of group 4A cPLA2 at 0.091 mole fraction
Outline: (§2)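 Native human GIVA cPLA2 (10 ng) was assayed in 100 mM HEPES pH 7.5 with 80 µM CaCl2, 0.1 mg/mL fatty-acid-free BSA and 2 mM DTT. Substrate was 97 µM 1-palmitoyl-2-[14C]-arachidonoyl PC with 3 µM PIP2 and 400 µM Triton X-100 micelles, plus 1% DMSO. Runs were 30 min at 40 °C, read by modified Dole assay. Potency is XI(50) in surface mole fraction; highest dose 0.091 mole fraction.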

[5] = biological target: T2, Cytosolic phospholipase A2 (Homo sapiens); experiment: Inhibition of group 4A cPLA2; outline: as §2
[6] = tested on: RAW264.7; experiment: Inhibition of LPS-stimulated prostaglandin PGE2 production in mouse RAW 264.7 macrophage-like cell line; assay type: functional
Outline: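 RAW 264.7 cells in DMEM/10% FCS were plated at 5×10^5 per well, allowed to adhere 24 h, then held serum-free 18 h. Inhibitors, in DMSO (<0.5% v/v) diluted into serum-free medium, were added 30 min before 100 ng/mL E. coli 0111:B4 LPS for 24 h. Medium PGE2 was quantified by LC-MS (negative ESI, MRM) against a deuterated PGE2 internal standard.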

[7] = biological target: T1, 85/88 kDa calcium-independent phospholipase A2 (Homo sapiens); experiment: Inhibition of group 6A iPLA2; outline: as §1

SMILES	inhibition [3]	inhibition [4]	XI50 (mole fraction) [5]	further results
CCCCCCCCCCCCCC(=O)C(N)=O				inhibition [1]: 0%; inhibition [2]: 0%
NC(=O)C(=O)CCCCc1ccccc1	0%	0%		
COC(=O)CCCNC(=O)C(=O)CCCCc1ccccc1	0%	0%		
CCCCCCCCCCCCCCCCNC(=O)C(=O)CC				inhibition [1]: 25%; inhibition [2]: 0%
CCCCCCCCCCCCCCC(=O)C(=O)NCCCC(=O)O	0%		0.017	
CCCCCCCCCCCCCCC(=O)C(=O)NCCCCCC				inhibition [1]: 25%; inhibition [2]: 0%
CCCCCCCCCCCCCCC(=O)C(=O)N[C@@H](/C=C/C(=O)OC)CCCC			0.018	Inhibition [6]: 40%; XI50 (mole fraction) [7]: 0.032
CCCCCCCCCCCCCCC(=O)C(=O)N[C@H](/C=C/C(=O)O)CCCC	0%		0.003	
CCCCCCCCCCCCCCC(=O)C(=O)NCCCC(=O)OC	25%	0%		inhibition [6]: inactive
CCCCCCCC/C=C\CCCCCCCC(=O)C(=O)NCCCC(=O)OC			0.012	Inhibition [6]: 40%; XI50 (mole fraction) [7]: 0.067
CCCCCCCC/C=C\CCCCCCCC(=O)C(=O)NCCCC(=O)O	0%		0.011	
O=C(O)CCCNC(=O)C(=O)CCCc1ccccc1	0%	0%		
O=C(O)CCCNC(=O)C(=O)CCCCc1ccccc1	0%	0%		
COC(=O)CCCNC(=O)C(=O)CCCc1ccccc1	0%	0%		
